Key:
[1] = Free radical scavenging assessed as DPPH color reduction
In short: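 DMSO sample mixed in microplate with 0.1 M Tris-HCl pH 7.4 and 0.5 mM DPPH in absolute ethanol. Incubated 20 min in the dark, A517 read. Scavenging taken as % decolorization versus solvent control. SC50 by linear regression from at least five concentrations in triplicate.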

[2] = Inhibition of yeast Alpha-glucosidase; design: species or system Saccharomyces cerevisiae
In short: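 Yeast α-glucosidase (0.74 u/mL) in 100 mM phosphate pH 7.0 with BSA and 0.20% sodium azide. DMSO sample incubated with enzyme 5 min, A405 zero read. Substrate added, 10 min at 26–28 °C, A405 re-read; increase used for % inhibition. Triplicates; IC50 by linear regression.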

[3] = target: T1, Xanthine dehydrogenase/oxidase (Homo sapiens, UniProt P47989); experiment: Inhibitory concentration against Xanthine oxidase; Not active at 50 ug/mL concentration; assay type: single protein
T1 sequence (P47989 whole entry): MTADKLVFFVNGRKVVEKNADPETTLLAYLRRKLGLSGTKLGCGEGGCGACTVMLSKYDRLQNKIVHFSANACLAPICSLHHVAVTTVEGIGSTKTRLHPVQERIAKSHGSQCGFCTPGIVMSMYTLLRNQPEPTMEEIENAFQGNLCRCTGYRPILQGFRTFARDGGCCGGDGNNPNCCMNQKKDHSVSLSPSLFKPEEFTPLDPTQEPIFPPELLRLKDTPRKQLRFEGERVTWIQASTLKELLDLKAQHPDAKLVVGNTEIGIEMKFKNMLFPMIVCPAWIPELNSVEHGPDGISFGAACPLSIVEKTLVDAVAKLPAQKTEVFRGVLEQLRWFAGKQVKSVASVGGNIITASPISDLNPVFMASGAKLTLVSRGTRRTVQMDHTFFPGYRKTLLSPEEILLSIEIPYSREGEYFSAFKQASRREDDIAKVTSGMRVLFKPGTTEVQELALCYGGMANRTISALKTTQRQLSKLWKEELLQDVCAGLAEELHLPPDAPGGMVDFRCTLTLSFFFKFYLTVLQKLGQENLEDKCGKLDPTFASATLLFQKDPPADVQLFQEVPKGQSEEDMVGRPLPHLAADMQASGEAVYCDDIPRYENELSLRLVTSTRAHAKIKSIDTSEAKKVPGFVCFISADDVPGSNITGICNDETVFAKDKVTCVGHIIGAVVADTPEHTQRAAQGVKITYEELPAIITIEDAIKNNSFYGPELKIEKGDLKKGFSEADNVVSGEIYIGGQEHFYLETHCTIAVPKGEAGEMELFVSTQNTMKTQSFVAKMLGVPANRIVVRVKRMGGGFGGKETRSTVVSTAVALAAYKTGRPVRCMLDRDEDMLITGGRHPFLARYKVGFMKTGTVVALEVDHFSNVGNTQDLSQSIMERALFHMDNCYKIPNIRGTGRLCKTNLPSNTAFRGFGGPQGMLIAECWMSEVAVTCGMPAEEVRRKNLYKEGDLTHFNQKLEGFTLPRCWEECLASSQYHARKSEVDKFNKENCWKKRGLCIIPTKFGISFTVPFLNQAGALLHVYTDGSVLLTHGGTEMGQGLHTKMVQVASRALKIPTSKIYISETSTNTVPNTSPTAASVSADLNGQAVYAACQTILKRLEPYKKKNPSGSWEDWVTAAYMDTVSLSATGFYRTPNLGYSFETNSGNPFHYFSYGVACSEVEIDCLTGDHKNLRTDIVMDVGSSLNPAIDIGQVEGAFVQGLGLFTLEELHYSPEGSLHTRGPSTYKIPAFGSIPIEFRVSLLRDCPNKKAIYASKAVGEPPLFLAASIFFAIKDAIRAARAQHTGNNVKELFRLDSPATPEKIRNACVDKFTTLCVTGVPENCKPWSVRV
In short: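 DMSO sample preincubated 15 min with xanthine oxidase (1 u/mL stock) in […] phosphate buffer pH 7.5. Started with 0.15 mM xanthine, run 30 min at 29 °C, stopped with 1 N HCl, A290 read. Compound blanks had HCl added before enzyme. Triplicates; % inhibition versus solvent control; IC50 by linear regression.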

[4] = target: T1, Xanthine dehydrogenase/oxidase; experiment: Inhibition of Xanthine oxidase; assay type: single protein
In short: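 DMSO sample preincubated 15 min with xanthine oxidase (1 u/mL stock) in […] phosphate buffer pH 7.5. Started with 0.15 mM xanthine, run 30 min at 29 °C, stopped with 1 N HCl, A290 read. Triplicates; % inhibition versus solvent control; IC50 by linear regression.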

[5] = Free radical scavenging assessed as ABTS (2,2'-azinobis-(3-ethyl benz) thiazoline-6-sulfonic acid) color change
In short: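 ABTS radical cation made by reacting 7 mM ABTS diammonium salt with 2.45 mM potassium persulfate overnight in the dark at room temp, then diluted in PBS pH 7.4 to A734 about 0.70. Sample added to diluted ABTS, A734 read within 1 min. Triplicates with blanks and controls. SC50 by linear regression from at least five concentrations.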

SC50 [1] [µM]	IC50 [2] [µM]	IC50 [3]	IC50 [4] [µM]	SC50 [5] [µM]	Structure (SMILES)
6.72	67.3	Not Active			COc1ccc(C(=O)O[C@@H]2Cc3ccc(O)c(O)c3O[C@H]2c2ccc(O)c(O)c2)cc1
8.99	32.8	Not Active			O=C(O[C@@H]1Cc2ccc(O)c(O)c2O[C@H]1c1ccc(O)c(O)c1)c1ccc(F)cc1
9.43	54.5		156	17.8	CCCCCCCCCCCCCCCCCC(=O)O[C@@H]1Cc2ccc(O)c(O)c2O[C@H]1c1ccc(O)c(O)c1
	50				OC[C@H]1NC[C@H](O)[C@@H](O)[C@@H]1O [DUVOGLUSTAT]
15.9				1.82	Cc1c(C)c2c(c(C)c1O)CCC(C)(C(=O)O)O2 (stereo unspecified)
6.72	82.3	Not Active		14.6	Oc1ccc([C@@H]2Oc3c(ccc(O)c3O)C[C@H]2O)cc1O
5.17	9.56		94.7	10.1	CCCCCCCCCCCCCCCC(=O)O[C@@H]1Cc2ccc(O)c(O)c2O[C@H]1c1ccc(O)c(O)c1
11.5	77.8	Not Active			O=C(O[C@@H]1Cc2ccc(O)c(O)c2O[C@H]1c1ccc(O)c(O)c1)c1ccccc1
7.15	46.3		150	13	CC(=O)O[C@@H]1Cc2ccc(O)c(O)c2O[C@H]1c1ccc(O)c(O)c1
8.89	46.2		139	14.1	CCCC(=O)O[C@@H]1Cc2ccc(O)c(O)c2O[C@H]1c1ccc(O)c(O)c1
21.7					CC(C)(Sc1cc(C(C)(C)C)c(O)c(C(C)(C)C)c1)Sc1cc(C(C)(C)C)c(O)c(C(C)(C)C)c1
6.68	49.3		129	14.4	CCCCCC(=O)O[C@@H]1Cc2ccc(O)c(O)c2O[C@H]1c1ccc(O)c(O)c1
7.51	12.6		102	11.3	CCCCCCCCCCCCCC(=O)O[C@@H]1Cc2ccc(O)c(O)c2O[C@H]1c1ccc(O)c(O)c1
13.5	178	Not Active			Oc1cc(O)c2c(c1)O[C@H](c1ccc(O)c(O)c1)[C@H](O)C2 [(-)-EPICATECHIN]
6.07	13.5		112	17.5	CCCCCCCCCC(=O)O[C@@H]1Cc2ccc(O)c(O)c2O[C@H]1c1ccc(O)c(O)c1
7.97	43.3	Not Active			O=C(O[C@@H]1Cc2ccc(O)c(O)c2O[C@H]1c1ccc(O)c(O)c1)c1ccccc1Cl

From ChEMBL document CHEMBL1136168, “Novel 3-O-acyl mesquitol analogues as free-radical scavengers and enzyme inhibitors: synthesis, biological evaluation and structure-activity relationship” (Bioorg Med Chem Lett, 2003)
